Results from ChEMBL document CHEMBL1147432, “Rational design of azepane-glycoside antibiotics targeting the bacterial ribosome” (Bioorg Med Chem Lett, 2004).
Converted amounts (≈) assume the structure as drawn.

Key:
[1] = test system: Staphylococcus aureus; experiment: Compound was tested for bacterial translation inhibition (in vitro) using transcription-translation assay; assay type: functional
How it was run: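 Coupled in vitro transcription–translation assay; IC50 from dose–response curves averaged over six independent experiments, error bars ±1σ.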

[2] = molecular target: Nucleic Acid; experiment: Compound was tested for binding to the bacterial decoding-site RNA target using an RNA fluorescence assay; assay type: nucleic-acid assay
How it was run: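 Fluorescence assay on a model decoding-site oligonucleotide, reporting ligand-induced flipping out of adenines A1492 and A1493; binding curve averaged from two titrations and fitted to a single-site model to give IC50.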

[3] = test system: Escherichia coli; experiment: Antibacterial activity against Escherichia coli (Strain ATCC 25922); assay type: functional
[4] = test system: Staphylococcus aureus; experiment: Antibacterial activity against Staphylococcus aureus (ATCC-25923); assay type: functional
[5] = Cytotoxic concentration against proliferation of eukaryotic cells; assay type: functional

Compound | IC50 [1] [µM] | IC50 [2] [µM] | MIC [3] [µg/mL] | MIC [4] [µg/mL] | CC50 [5] [µM]
CN1CC[C@H](N)[C@@H](O[C@H]2O[C@H](CN)[C@@H](O)[C@H](O)[C@H]2N)C[C@@H]1CO | 75 | > 250 | > 64 | > 64 | –
NC[C@H]1O[C@H](O[C@H]2C[C@H](CO)NCC[C@@H]2N)[C@H](N)[C@@H](O)[C@@H]1O | 5.7 | 11 | > 64 | 64 (≈ 200 µM) | > 320
NC[C@H]1O[C@H](O[C@H]2C[C@H](CO)NCC[C@@H]2N)[C@H](N)[C@@H](OCc2ccccc2)[C@@H]1OCc1ccccc1 | > 1000 | > 250 | > 64 | > 64 | –
NC[C@H]1O[C@H](O[C@@H]2C[C@@H](CO)NCC[C@H]2N)[C@H](N)[C@@H](O)[C@@H]1O | 180 | 80 | > 64 | > 64 | –
NC[C@H]1O[C@H](O[C@H]2C[C@H](CCl)NCC[C@@H]2N)[C@H](N)[C@@H](O)[C@@H]1O | 82 | > 250 | > 64 | > 64 | –
NC[C@H]1O[C@H](O[C@@H]2CCN[C@H](CO)C[C@H]2N)[C@H](N)[C@@H](O)[C@@H]1O | 47 | > 250 | > 64 | > 64 | –
NC[C@H]1C[C@H](O[C@H]2O[C@H](CN)[C@@H](O)[C@H](O)[C@H]2N)[C@@H](N)CCN1 | 170 | > 250 | > 64 | > 64 | –
NC[C@H]1O[C@H](O[C@H]2CCN[C@@H](CO)C[C@@H]2N)[C@H](N)[C@@H](O)[C@@H]1O | 370 | > 250 | > 64 | > 64 | –
NC[C@H]1O[C@H](O[C@@H]2CCN[C@@H](CO)C[C@H]2N)[C@H](N)[C@@H](O)[C@@H]1O | 230 | > 250 | > 64 | > 64 | –
NC[C@H]1O[C@H](O[C@H]2C[C@@H]3COC(=O)N3CC[C@@H]2N)[C@H](N)[C@@H](O)[C@@H]1O | > 1000 | > 250 | > 64 | > 64 | –
NC[C@H]1O[C@H](O[C@@H]2C[C@H](CO)NCC[C@H]2N)[C@H](N)[C@@H](O)[C@@H]1O | 6.4 | 12 | > 64 | 32 (≈ 99.9 µM) | > 320
N[C@H]1[C@@H](O[C@H]2C[C@H](CO)NCC[C@@H]2N)O[C@H](CO)[C@@H](O)[C@@H]1O | 110 | > 250 | > 64 | > 64 | –
NC[C@H]1O[C@H](O[C@H]2CCN[C@H](CO)C[C@@H]2N)[C@H](N)[C@@H](O)[C@@H]1O | 39 | > 250 | > 64 | > 64 | –
